Laboratory results from ChEMBL document CHEMBL1133663, “Synthesis and biological evaluation of 3,4-diaryloxazolones: A new class of orally active cyclooxygenase-2 inhibitors” (J Med Chem, 2000).

target: Prostaglandin G/H synthase 1 (Homo sapiens, UniProt P23219)
Sequence (P23219 whole entry): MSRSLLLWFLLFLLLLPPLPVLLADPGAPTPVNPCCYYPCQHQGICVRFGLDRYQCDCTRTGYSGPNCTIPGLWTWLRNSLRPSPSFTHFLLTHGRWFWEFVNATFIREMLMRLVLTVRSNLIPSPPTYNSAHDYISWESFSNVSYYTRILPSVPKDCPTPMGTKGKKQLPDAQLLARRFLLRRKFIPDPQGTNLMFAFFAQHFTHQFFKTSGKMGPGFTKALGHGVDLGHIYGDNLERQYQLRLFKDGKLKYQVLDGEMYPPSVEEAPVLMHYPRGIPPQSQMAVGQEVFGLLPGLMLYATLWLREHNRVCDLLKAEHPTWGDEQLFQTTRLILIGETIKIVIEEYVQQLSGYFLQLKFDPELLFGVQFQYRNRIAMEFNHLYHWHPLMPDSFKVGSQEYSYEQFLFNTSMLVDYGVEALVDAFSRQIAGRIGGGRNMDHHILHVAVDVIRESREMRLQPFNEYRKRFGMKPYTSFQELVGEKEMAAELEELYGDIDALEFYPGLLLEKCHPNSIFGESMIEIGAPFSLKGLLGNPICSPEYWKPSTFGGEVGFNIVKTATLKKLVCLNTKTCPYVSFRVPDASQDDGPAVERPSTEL

IC50 [µM] | Structure (SMILES)
> 100 | NS(=O)(=O)c1ccc(-c2coc(=O)n2-c2ccc(C(=O)O)cc2)cc1
> 100 | NS(=O)(=O)c1ccc(-c2coc(=O)n2-c2cccc(C(=O)O)c2)cc1
1.5 | NS(=O)(=O)c1ccc(-c2coc(=O)n2-c2ccc(Cl)c(Cl)c2)cc1
5.8 | COc1ccc(-n2c(-c3ccc(S(N)(=O)=O)cc3)coc2=O)cc1Cl
35.4 | NS(=O)(=O)c1ccc(-c2coc(=O)n2-c2ccccc2Cl)cc1
37.1 | NS(=O)(=O)c1ccc(-c2coc(=O)n2-c2cccc3ccccc23)cc1
10.4 | CCc1ccc(-n2c(-c3ccc(S(N)(=O)=O)cc3)coc2=O)cc1
42.4 | CCc1ccc(-n2c(-c3ccc(S(C)(=O)=O)cc3)coc2=O)cc1
0.9 | COc1ccc(-n2c(-c3ccc(S(N)(=O)=O)cc3)coc2=O)cc1
15.3 | NS(=O)(=O)c1ccc(-c2coc(=O)n2-c2ccc(F)cc2F)cc1

Second part, the molecule before the results:

Structure (SMILES) | IC50 [µM]
Cc1ccccc1-n1c(-c2ccc(S(N)(=O)=O)cc2)coc1=O | 29
Cc1ccc(-n2c(-c3ccc(S(N)(=O)=O)cc3)c(C)oc2=O)cc1 | 43.5
Cc1cccc(-n2c(-c3ccc(S(N)(=O)=O)cc3)c(C)oc2=O)c1 | 16.9
NS(=O)(=O)c1ccc(-c2coc(=O)n2-c2cccc(Cl)c2)cc1 | 10.8
CS(=O)(=O)c1ccc(-c2coc(=O)n2-c2ccccc2)cc1 | 33.6
CS(=O)(=O)c1ccc(-c2coc(=O)n2-c2ccc(C(F)(F)F)cc2)cc1 | > 100
NS(=O)(=O)c1ccc(-c2coc(=O)n2C2CCCCC2)cc1 | > 100
COc1ccc(-n2c(-c3ccc(S(N)(=O)=O)cc3)coc2=O)cc1F | 5.1

test system: Rattus norvegicus; assay: Inhibition of carrageenan paw edema in rats; assay type: functional
Outline: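 Fasted male Wistar rats (150-175 g, 6/group) dosed orally in 0.5% methyl cellulose/0.1% Tween (10 mL/kg). One hour later, 0.1 mL 1% carrageenan in saline was given subcutaneously into the left hind paw.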

Structure (SMILES) | ED35 [mg/kg]
Cc1ccc(-n2c(-c3ccc(S(N)(=O)=O)cc3)c(C)oc2=O)cc1 | 2.6
COc1ccc(-n2c(-c3ccc(S(N)(=O)=O)cc3)coc2=O)cc1Cl | 2.4
NS(=O)(=O)c1ccc(-c2coc(=O)n2-c2cccc(Cl)c2)cc1 | 1.3
COc1ccc(-n2c(-c3ccc(S(N)(=O)=O)cc3)coc2=O)cc1F | 3
